Data taken from ChEMBL document CHEMBL5042515, “Design and Evaluation of a Novel Peptide-Drug Conjugate Covalently Targeting SARS-CoV-2 Papain-like Protease” (J Med Chem, 2022).
pIC50: −log10 of the molar value. Calls of active or inactive are those of the source. No cut-off for these calls is given here. *1 amine or outer side, *2 acyl side, *3 side chain or, on linkers, in order; H or OH if unused. Where a SMILES comes first, the peptide text is derived from it. Bridges are numbered along the chain shown (N, C = ends). [ ]: non-standard residue; d: D form. The star is where a group is joined. Met(S-mXyl) = C[S+](CC[C@H](N[*:1])C(=O)[*:2])Cc1cccc(C[*:3])c1; 5FAM = O=C1OC2(c3ccc(O)cc3Oc3cc(O)ccc32)c2ccc(C(=O)*)cc21; X2 = C[S+](CC[C@@H](N[*:1])C(=O)[*:2])Cc1cccc(C[*:3])c1; X1 = Cc1ccc(N*)cc1C(=O)NC(C)c1cccc2ccccc12

How the values were obtained:
[1] = Hemolytic activity against mouse erythrocyte at 0 to 60 uM for 1.5 hrs by microplate reader analysis; type: toxicity, cell-based; conditions: dose 0-60 µM
In short: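 Fresh mouse erythrocytes washed and resuspended in PBS at 10^8/mL, then exposed to serial dilutions starting at 60 μM for 1.5 h at 37 °C. Supernatant hemoglobin read by absorbance. 0.1% Triton X-100 used as 100% control and PBS as blank; % hemolysis calculated relative to both.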

[2] = tested on: HEK-293T; experiment: Cytotoxicity against HEK293T cells assessed as inhibition of cell growth at 1.56 to 100 uM incubated for 24 hrs by MTT assay; type: toxicity, cell-based; conditions: human, dose 1.56-100 µM
In short: (§1)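 A549 (RPMI-1640) or 293T (DMEM) cells with 10% FBS, plated overnight, then treated 24 h at 1.56–100 μM in medium with 5% FBS. MTT (5 mg/mL reagent) added for 4 h at 37 °C, dissolved in DMSO, absorbance read at 490 nm. DMSO-only control; at least three independent measurements.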

[3] = Inhibition of SARS-CoV PLpro using LRGG-ACC as substrate preincubated for 60 mins followed by substrate addition and measured for 30 mins by enzymatic assay; design: species or system Severe acute respiratory syndrome-related coronavirus
[4] = molecular target: Replicase polyprotein 1ab (Middle East respiratory syndrome-related coronavirus (isolate UnitedKingdom/H123990006/2012) (Betacoronavirus England 1) (Humancoronavirus EMC)) (UniProt K9N7C7); experiment: Inhibition of MERS PLpro using LRGG-ACC as substrate upto 1000 uM preincubated for 60 mins followed by substrate addition and measured for 30 mins by enzymatic assay; conditions: dose microM <=1000, time 90.0 min
[5] = tested on: A549; experiment: Cytotoxicity against human A549 cells assessed as inhibition of cell growth at 1.56 to 100 uM incubated for 24 hrs by MTT assay; type: toxicity, cell-based; conditions: a549, 24 h, dose 1.56-100 µM; in short: as §1
[6] = tested on: HEK293T; experiment: Covalent binding affinity to SARS-CoV-2 PLpro spiked in HEK293T cells lysate at 10 uM incubated for 1 hr by SDS gel analysis; type: subcellular; conditions: Severe acute respiratory syndrome coronavirus 2
In short: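 293T cell lysate (300 μg protein) spiked with PLpro (5 μM), then treated with 10 μM FAM-labeled peptide. Labeling read as fluorescent bands on gel.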

[7] = tested on: Severe acute respiratory syndrome coronavirus 2; experiment: Binding affinity to SARS-CoV-2 PLpro assessed as covalent bond formation at Cys111 at 10 uM incubated for 1 hr by SDS-PAGE analysis
[8] = tested on: Severe acute respiratory syndrome coronavirus 2; experiment: Inhibition of SARS-CoV-2 PLpro using LRGG-ACC as substrate at <=1000 uM preincubated for 60 mins followed by substrate addition and measured for 30 mins by enzymatic assay; conditions: dose microM <=1000, time 90.0 min
In short: (§2)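 Recombinant His-tagged SARS-CoV-2 PLpro (E. coli BL21(DE3), Ni-NTA then gel filtration) at 0.1 μM, preincubated 1 h at 37 °C with inhibitor diluted from 800 μM. Buffer: 50 mM HEPES pH 7.4, 0.1 mg/mL BSA, 5 mM DTT. Ac-LRGG-ACC substrate at 1 μM final. Fluorescence read at ex 355/em 460 nm for 30 min, at least three times; IC50 from curve fitting.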

[9] = tested on: Severe acute respiratory syndrome coronavirus 2; experiment: Binding affinity to SARS-CoV-2 PLpro assessed as covalent bond formation at 10 uM incubated for 1 hr by SDS-PAGE analysis
In short: (§3)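 FAM-labeled peptides (10 μM) incubated with purified SARS-CoV-2 PLpro (5 μM) in PBS for 1 h. Covalent adduct detected by SDS gel analysis.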

[10] = Drug uptake in human HeLa cells at 10 uM for 4 hrs by tryphan blue staining based flow cytometry relative to control; type: ADME, cell-based
[11] = tested on: Severe acute respiratory syndrome coronavirus 2; experiment: Covalent binding affinity to SARS-CoV-2 PLpro by SDS-PAGE analysis
[12] = tested on: Severe acute respiratory syndrome coronavirus 2; experiment: Covalent binding affinity to SARS-CoV-2 PLpro assessed as reaction efficiency at 0 to 25 uM for 2 hrs by SDS-PAGE analysis; conditions: dose 0-25 µM
In short: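 Purified SARS-CoV-2 PLpro (5 μM) incubated with peptide at 0, 2.5, 5, 10, 15, 20 and 25 μM in PBS (pH 7.4, 37 °C). Conjugation resolved on 15% SDS-PAGE.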

[13] = Inhibition of SARS-CoV-2 PLpro using LRGG-ACC as substrate preincubated for 60 mins followed by substrate addition and measured for 30 mins by enzymatic assay; design: species or system Severe acute respiratory syndrome coronavirus 2; in short: as §2
[14] = tested on: HEK-293T; experiment: Antiviral activity against HEK293T cells co-transfected with plasmids encoding Myc-tagged ISG15, E1/E2/E3 ubiquitin ligases, SARS-CoV-2 PLpro fused with EGFP assessed as recovery of intracellular ISGylation level incubated for 24 hrs by immunoblot analysis; type: functional, cell-based; conditions: Homo sapiens
In short: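 HEK293T cells co-transfected with Myc-ISG15, E1/E2/E3 ligases and EGFP-fused SARS-CoV-2 PLpro, then kept 24 h at 37 °C in DMEM with 5% FBS plus conjugate. Lysates BCA-normalised, 30 μg per lane. Western blot probed with anti-ISG15, anti-GFP and anti-GAPDH (1:1000), ECL detection.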

[15] = tested on: HEK-293T; experiment: Antiviral activity in HEK293T cells co-transfected with plasmids encoding Renilla luciferase, Firefly luciferase is driven by IFN-beta promoter, MAVS assessed as recovery of suppressed IFN-beta promoter activity at 10 to 100 uM by Dual-Luciferase reporter assay relative to control; type: functional, cell-based; conditions: Homo sapiens, dose 10-100 µM
In short: (§4)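 HEK293T cells co-transfected with Renilla luciferase reference, IFN-β promoter-driven firefly luciferase, MAVS and SARS-CoV-2 PLpro, then treated with conjugate. Activity scaled to the ISG15-plasmid positive control set as 100%; blank plasmid as negative control; unpaired two-tailed t-test.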

[16] = tested on: Severe acute respiratory syndrome coronavirus 2; experiment: Covalent binding affinity to SARS-CoV-2 PLpro Cys111 at 30 uM for 4 hrs by In-gel trypsin digestion based MS-MS analysis
In short: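 Peptide (30 μM) with PLpro (5 μM) in Tris buffer, 37 °C, 4 h. Conjugate band excised from 15% SDS-PAGE, destained with ammonium bicarbonate/acetonitrile and trypsin-digested overnight at 16 °C. Peptides extracted in 50% acetonitrile/0.5% formic acid for MS/MS mapping of the modified residue.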

[17] = tested on: Severe acute respiratory syndrome-related coronavirus; experiment: Inhibition of SARS-CoV PLpro using LRGG-ACC as substrate at <=1000 uM preincubated for 60 mins followed by substrate addition and measured for 30 mins by enzymatic assay; conditions: dose microM <=1000, time 90.0 min
[18] = tested on: Severe acute respiratory syndrome coronavirus 2; experiment: Covalent binding affinity to SARS-CoV-2 PLpro assessed as reaction efficiency at 10 uM and incubated for 0.5 to 4 hrs by SDS-PAGE analysis; conditions: time 0.5-4 hrs, TDE = time-dependent effect
In short: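 Peptide (10 μM) with purified SARS-CoV-2 PLpro (5 μM) in PBS, pH 7.4, 37 °C, sampled at 0.5, 1, 2, 3 and 4 h. Conjugate band resolved on 15% SDS-PAGE.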

[19] = tested on: Severe acute respiratory syndrome coronavirus 2; experiment: Covalent binding affinity to SARS-CoV-2 PLpro assessed as reaction efficiency at 10 uM for 1 hr by SDS-PAGE analysis; in short: as §3
[20] = tested on: HEK-293T; experiment: Antiviral activity in HEK293T cells co-transfected with plasmids encoding Renilla luciferase, Firefly luciferase is driven by IFN-beta promoter, MAVS assessed as recovery of suppressed IFN-beta promoter activity at 100 uM by Dual-Luciferase reporter assay; type: functional, cell-based; conditions: Homo sapiens; in short: as §4

Cc1ccc(N)cc1C(=O)NC(C)c1cccc2ccccc12 (stereo not drawn)
Activity [1]: Non-Toxic | Activity [2]: Non-Toxic | pIC50 [3]: 5.59 | inhibition [4]: inactive | Activity [5]: Non-Toxic

Cc1ccc(NC(=O)CC[C@H](NC(=O)c2ccc3c(c2)C(=O)OC32c3ccc(O)cc3Oc3cc(O)ccc32)C(=O)N[C@H]2CSCc3cccc(c3)C[S+](C)CC[C@@H](C(=O)O)NC(=O)CNC(=O)[C@H](CCCNC(=N)N)NC(=O)[C@H](CC(C)C)NC2=O)cc1C(=O)NC(C)c1cccc2ccccc12 (stereo partly drawn) (5FAM-E(X1)CLRG[Met(S-mXyl)]-OH; thioether 2-6)
Activity [6]: Active

Cc1ccc(NC(=O)CC[C@H](NC(=O)c2ccc3c(c2)C(=O)OC32c3ccc(O)cc3Oc3cc(O)ccc32)C(=O)N[C@H]2CC[S+](C)Cc3cccc(c3)CSC[C@@H](C(=O)O)NC(=O)CNC(=O)[C@H](CCCNC(=N)N)NC(=O)[C@H](CC(C)C)NC2=O)cc1C(=O)NC(C)c1cccc2ccccc12 (stereo partly drawn) (5FAM-E(X1)[Met(S-mXyl)]LRGC-OH; thioether 2-6)
Activity [6]: Active

CC(C)C[C@@H]1NC(=O)[C@@H](N)CSCc2cccc(c2)C[S+](C)CC[C@@H](C(=O)O)NC(=O)CNC(=O)[C@H](CCCNC(=N)N)NC1=O (stereo partly drawn) (H-CLRG[Met(S-mXyl)]-OH; thioether 1-5)
Activity [7]: Active | inhibition [8]: inactive | Activity [9]: Active

C[S+]1CC[C@@H](C(=O)O)NC(=O)CNC(=O)CNC(=O)[C@H](CCCNC(=N)N)NC(=O)[C@@H](N)CSCc2cccc(c2)C1 (stereo partly drawn) (H-CRGG[Met(S-mXyl)]-OH; thioether 1-5)
Activity [7]: Active | inhibition [8]: inactive | Activity [9]: Active

Cc1ccc(NC(=O)CC[C@H](N)C(=O)N[C@H]2CSCc3cccc(c3)C[S+](C)CC[C@@H](C(=O)O)NC(=O)CNC(=O)[C@H](CCCNC(=N)N)NC(=O)[C@H](CC(C)C)NC2=O)cc1C(=O)NC(C)c1cccc2ccccc12 (stereo partly drawn) (H-E(X1)CLRG[Met(S-mXyl)]-OH; thioether 2-6)
Drug uptake [10]: Active | Activity [11]: Active | Activity [12]: Dose-Dependent Effect | pIC50 [13]: 5.06 | Activity [1]: Non-Toxic | Activity [14]: Dose-Dependent Effect | Activity [2]: Non-Toxic | Activity [15]: Dose-Dependent Effect | Activity [16]: Active | inhibition [4]: inactive | Activity [5]: Non-Toxic | inhibition [17]: Active

Cc1ccc(NC(=O)CC[C@H](N)C(=O)N[C@@H](CC(C)C)C(=O)N[C@@H](CCCNC(=N)N)C(=O)NCC(=O)NCC(=O)O)cc1C(=O)NC(C)c1cccc2ccccc12 (stereo partly drawn) (H-E(X1)LRGG-OH)
Drug uptake [10]: Active | Activity [11]: inactive | pIC50 [13]: 4.81 | inhibition [4]: inactive | inhibition [17]: inactive

Cc1ccc(NC(=O)CC[C@H](N)C(=O)N[C@H]2CC[S+](C)Cc3cccc(c3)CSC[C@@H](C(=O)O)NC(=O)CNC(=O)[C@H](CCCNC(=N)N)NC(=O)[C@H](CC(C)C)NC2=O)cc1C(=O)NC(C)c1cccc2ccccc12 (stereo partly drawn) (H-E(X1)[Met(S-mXyl)]LRGC-OH; thioether 2-6)
Drug uptake [10]: Active | Activity [11]: Active | Activity [12]: Dose-Dependent Effect | pIC50 [13]: 5.13 | Activity [1]: Non-Toxic | Activity [14]: Dose-Dependent Effect | Activity [2]: Non-Toxic | Activity [18]: Tde | Activity [19]: Active | pIC50 [3]: 5.46 | inhibition [4]: inactive | Activity [5]: Non-Toxic | Activity [20]: inactive

CC(C)C[C@H](N)C(=O)N[C@H]1CSCc2cccc(c2)C[S+](C)CC[C@H](C(=O)O)NC(=O)CNC(=O)CNC1=O (stereo partly drawn) (H-LCGG[X2]-OH; thioether 2-5)
inhibition [8]: inactive

CC(C)C[C@H](N)C(=O)N[C@@H](CCCNC(=N)N)C(=O)NCC(=O)NCC(=O)N[C@H]1CSCc2cccc(c2)C[S+](C)CC[C@@H](C(=O)O)NC(=O)[C@H](C)NC(=O)[C@H](C)NC(=O)[C@H](C)NC1=O (stereo partly drawn) (H-LRGGCAAA[Met(S-mXyl)]-OH; thioether 5-9)
Activity [7]: Active | inhibition [8]: inactive | Activity [9]: Active

CC(C)C[C@H](N)C(=O)N[C@@H](CCCNC(=N)N)C(=O)NCC(=O)NCC(=O)N[C@H]1CC[S+](C)Cc2cccc(c2)CSC[C@@H](C(=O)O)NC(=O)[C@H](C)NC(=O)[C@H](C)NC(=O)[C@H](C)NC1=O (stereo partly drawn) (H-LRGG[Met(S-mXyl)]AAAC-OH; thioether 5-9)
inhibition [8]: inactive | Activity [9]: Active

CC(C)C[C@H](N)C(=O)N[C@H]1CC[S+](C)Cc2cccc(c2)CSC[C@@H](C(=O)O)NC(=O)CNC(=O)CNC1=O (stereo partly drawn) (H-L[Met(S-mXyl)]GGC-OH; thioether 2-5)
inhibition [8]: inactive

CC(C)C[C@@H]1NC(=O)[C@@H](N)CC[S+](C)Cc2cccc(c2)CSC[C@@H](C(=O)O)NC(=O)CNC(=O)[C@H](CCCNC(=N)N)NC1=O (stereo partly drawn) (H-[Met(S-mXyl)]LRGC-OH; thioether 1-5)
inhibition [8]: inactive

C[S+]1CC[C@H](N)C(=O)N[C@@H](CCCNC(=N)N)C(=O)NCC(=O)NCC(=O)N[C@H](C(=O)O)CSCc2cccc(c2)C1 (stereo partly drawn) (H-[Met(S-mXyl)]RGGC-OH; thioether 1-5)
inhibition [8]: inactive | Activity [9]: Active
